Shown are actives, neighbours in structure and some others; about 3.5% of the full set was active somewhere.
RGS4 inh: RGS4 inhibitors, primary screen, cell-based, HEK293 M3R inducible RGS4, calcium flux | B-score at 10 µM | Regulator of G-protein signaling 4 (Homo sapiens), P49798 | Fluo-4 calcium flux; hits give high values; triggered by carbachol at its EC20 | 310,000 tested, 0.45% active;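 active = B-score, a plate-corrected calcium signal, over three deviations above library mean, with baseline fluorescence within five deviations of library mean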;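 also: RGS4 expression induced by doxycycline in cells with stable M3 receptor; B-score is computed from the integrated fluorescence ratio over baseline after carbachol; higher B-score means a larger calcium signal and so more RGS4 inhibition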
Target sequence (P49798 whole entry, looked up): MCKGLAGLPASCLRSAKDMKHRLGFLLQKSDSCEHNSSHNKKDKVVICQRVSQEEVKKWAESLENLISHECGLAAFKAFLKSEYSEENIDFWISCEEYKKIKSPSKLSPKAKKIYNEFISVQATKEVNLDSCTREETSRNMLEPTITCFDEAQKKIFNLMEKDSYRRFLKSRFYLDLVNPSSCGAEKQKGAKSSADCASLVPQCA
RGS4 pot: RGS4 potentiators or activators, primary screen, cell-based, HEK293 M3R inducible RGS4, calcium flux. AID 463111, 2010. carbachol calcium flux Fluo4; hits give low values. 310,000 tested, 0.92% active. B-score at 10 µM;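 active = B-score of the integrated calcium signal more than 4 SD below the library mean, with starting fluorescence not abnormally high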;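 also: negative B-score means reduced calcium response which marks RGS4 activation or potentiation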
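Assay system: Inducible-RGS4 HEK293 cells carrying M3 receptor | Schedule: Compound preincubation 20 min at room temperature before agonist | Signal: Kinetic calcium fluorescence imaging with Fluo4-AM dye, 2 µM | Read-out basis: B score from integrated fluorescence ratio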
MrgX1 ag: agonists of human MrgX1 receptor, primary screen, HEK293 cells, Fluo-4 calcium flux | Mas-related G-protein coupled receptor member X1 (Homo sapiens), Q96LB2 | Fluo-4 calcium fluorescence, agonist mode; hits give high values | B-score at 10 µM | 310,000 tested, 0.44% active | AID 588627, 2011;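 active = calcium response B-score plate-corrected fluorescence ratio at least 3 library SD, with starting fluorescence B-score inside 5 SD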
Target sequence (Q96LB2 whole entry, looked up): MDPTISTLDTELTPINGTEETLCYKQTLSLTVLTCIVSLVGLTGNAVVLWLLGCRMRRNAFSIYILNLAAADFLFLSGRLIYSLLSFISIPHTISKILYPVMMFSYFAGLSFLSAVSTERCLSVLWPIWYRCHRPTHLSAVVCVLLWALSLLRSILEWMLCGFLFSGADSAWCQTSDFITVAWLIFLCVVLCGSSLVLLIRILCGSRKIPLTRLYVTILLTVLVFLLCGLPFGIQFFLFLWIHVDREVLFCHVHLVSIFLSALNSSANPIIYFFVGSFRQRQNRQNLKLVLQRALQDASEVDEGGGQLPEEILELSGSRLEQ
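Material: HEK293 cells stably expressing human MrgX1 receptor | Quantity: 15,000 cells per well | Times: Cells plated overnight, dye loaded 0.5 h 37 °C, 0.5 h room temperature | Measured by: Kinetic Fluo-4 NW fluorescence of intracellular calcium | Control set: Positive and negative controls per plate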
MrgX1 PAM: positive allosteric modulators of MrgX1, primary screen, HEK293 cells, Fluo-4 calcium flux; Mas-related G-protein coupled receptor member X1 (Homo sapiens), Q96LB2; B-score at 10 µM; AID 588675, 2011; 310,000 tested, 0.63% active; FDSS; hits give high values;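 active = plate-corrected calcium response at least 3 library SD above typical, normal starting fluorescence, not activating the receptor alone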;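 also: compound read alongside a low EC10 to EC30 dose of BAM8-22 agonist; peak minus trough fluorescence over baseline measured at the second addition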
MrgX1 antagonist: antagonists of human MrgX1 receptor, primary screen, HEK293 cells, Fluo-4 calcium flux; BAM8-22 antagonism; hits give low values; B-score at 10 µM; 310,000 tested, 1.3% active; AID 588676, 2011;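 active = calcium-response B-score plate-corrected more than 3 library SD below zero, starting fluorescence within 5 deviations, no agonist response on first addition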;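 also: peak minus trough fluorescence over baseline after final BAM8-22 challenge near maximal dose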
MrgX1 allo conf: MrgX1 positive allosteric modulators, duplicate retest, confirmation, HEK293 cells, Fluo-4 calcium flux; shares compounds with MrgX1 PAM; Fluo-4 calcium fluorescence, FDSS; activation (ratio percentage), % at 10 µM; 1,200 tested, 13% active;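 active = ratio at least 3 SD above the weak peptide control, stable starting fluorescence, no direct agonism earlier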;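 also: compound followed by low BAM8-22 agonist challenge near EC20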
HEK293 Ca flux: nonspecific calcium signal in parental HEK293, confirmation, counter-screen for MrgX1 antagonist project, parental HEK293 cells, Fluo-4 calcium flux. AID 624111, 2012. shares compounds with MrgX1 antagonist. 4,000 tested, 2% active. Fluo-4 calcium fluorescence, FDSS. fluorescence ratio F(max-min)/F0 at 10 µM;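 active = duplicate-averaged calcium fluorescence ratio at least three times the standard deviation of buffer wells, a nonspecific response in parental cells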
HEK293 Ca counter: calcium response in parental HEK293 cells, primary screen, counter-screen for MrgX1 allosteric activator project, cell-based, Fluo-4 calcium flux, duplicate; AID 624114, 2012; shares compounds with MrgX1 antagonist; fluorescence ratio F(max-min)/F0 at 10 µM; Fluo-4 fluorescence ratio; hits give high values; 4,000 tested, 0.4% active;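 active = calcium fluorescence ratio, averaged over duplicates, at least 3 SD of the buffer-well ratio, meaning a nonspecific response in receptor-free cells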;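 also: untransfected parental HEK293 lacking MrgX1 used as counterscreen for MrgX1 allosteric activators; fluorescence change taken during the second addition on a kinetic imager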
HEK293 Ca cntr2: calcium response in parental HEK293 cells, primary screen, counter-screen for MrgX1 agonist project, cell-based, Fluo-4 calcium flux, duplicate, agonist mode; shares compounds with MrgX1 antagonist; Fluo-4 calcium fluorescence (FDSS); hits give high values; fluorescence ratio F(max-min)/F0 at 10 µM; 4,000 tested, 8.7% active; AID 624115, 2012;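 active = calcium fluorescence ratio at least three times the spread of buffer wells, meaning a non-specific response in parental cells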
* = called active by the depositor.

How did COC(=O)C1=C(C)NC(=O)/C1=C\N(C)C do in these assays?
RGS4 inh: inactive; RGS4 pot: inactive; MrgX1 ag: inactive; MrgX1 PAM: inactive; MrgX1 antagonist: inactive

How did CCN1CCc2c(OCc3ccccc3)cccc2C1=O do in these assays?
RGS4 inh: inactive; RGS4 pot: inactive; MrgX1 ag: inactive; MrgX1 PAM: 11*; MrgX1 antagonist: inactive; MrgX1 allo conf: inactive; HEK293 Ca flux: inactive; HEK293 Ca counter: inactive; HEK293 Ca cntr2: inactive

How did O=C(Cn1cc2c(n1)CCCC2)Nc1ccccc1Br do in these assays?
RGS4 inh: inactive; RGS4 pot: inactive; MrgX1 ag: inactive; MrgX1 PAM: 22*; MrgX1 antagonist: inactive; MrgX1 allo conf: inactive; HEK293 Ca flux: inactive; HEK293 Ca counter: inactive; HEK293 Ca cntr2: inactive

What do the screens show for `O=C(OCc1nnc(-c2ccc(Cl)cc2)o1)C12CC3CC(CC(O)(C3)C1)C2`?
RGS4 inh: inactive; RGS4 pot: inactive; MrgX1 ag: inactive; MrgX1 PAM: inactive; MrgX1 antagonist: inactive

What do the screens show for `Cc1cccc2cc(CN(C(=O)c3cnccn3)C3CCCCC3)c(Cl)nc12`?
RGS4 inh: inactive; RGS4 pot: inactive; MrgX1 ag: inactive; MrgX1 PAM: 20*; MrgX1 antagonist: inactive; MrgX1 allo conf: inactive; HEK293 Ca flux: inactive; HEK293 Ca counter: inactive; HEK293 Ca cntr2: inactive

How did O=C(O)C1=C[C@H](c2coc3ccccc3c2=O)C[C@H](OCc2ccc(CO)cc2)O1 do in these assays?
RGS4 inh: inactive; RGS4 pot: inactive; MrgX1 ag: inactive; MrgX1 PAM: inactive; MrgX1 antagonist: inactive

What do the screens show for `CCOC(=O)c1sc(NS(=O)(=O)c2ccc(F)cc2)nc1C`?
RGS4 inh: inactive; RGS4 pot: inactive; MrgX1 ag: inactive; MrgX1 PAM: 12*; MrgX1 antagonist: inactive; MrgX1 allo conf: inactive; HEK293 Ca flux: inactive; HEK293 Ca counter: inactive; HEK293 Ca cntr2: inactive

How did Cc1ccnc(NC(=O)c2ccc(Cl)s2)c1 do in these assays?
RGS4 inh: inactive; RGS4 pot: inactive; MrgX1 ag: inactive; MrgX1 PAM: 8.5*; MrgX1 antagonist: inactive; MrgX1 allo conf: inactive; HEK293 Ca flux: inactive; HEK293 Ca counter: inactive; HEK293 Ca cntr2: inactive

How did O=C(COc1ccc(Br)cc1)NCCCNC(=O)c1ccncc1 do in these assays?
RGS4 inh: inactive; RGS4 pot: inactive; MrgX1 ag: inactive; MrgX1 PAM: inactive; MrgX1 antagonist: inactive

How did CCN(CC)CCN(C(=O)c1ccc(CN2CCCCC2)o1)C(C(=O)NC1CCCCC1)c1ccc(F)cc1 (centres undefined) do in these assays?
RGS4 inh: inactive; RGS4 pot: inactive; MrgX1 ag: inactive; MrgX1 PAM: inactive; MrgX1 antagonist: inactive

How did Oc1ccccc1-c1cc(-c2ccc3c(c2)OCCO3)n[nH]1 do in these assays?
RGS4 inh: inactive; RGS4 pot: inactive; MrgX1 ag: inactive; MrgX1 PAM: 6.9*; MrgX1 antagonist: inactive; MrgX1 allo conf: inactive; HEK293 Ca flux: inactive; HEK293 Ca counter: inactive; HEK293 Ca cntr2: inactive

Screening results deposited in PubChem by Johns Hopkins Ion Channel Center.
